# Reference: ChEMBL document CHEMBL2434878, “Synthesis and antimycobacterial activity of analogues of the bioactive natural products sampangine and cleistopholine” (Eur J Med Chem, 2013)
# Experiments:
# [1] = test system: Mycobacterium tuberculosis; test: Antimicrobial activity against Mycobacterium tuberculosis H37Rv ATCC 27294 expressing luciferase reporter gene infected in mouse J774 macrophages assessed as intracellular growth inhibition at 2 uM after 4 days by luminometry relative to untreated control; assay type: functional; details: H37Rv ATCC 27294, J774, 96 h, read-out: GI
# Procedure, shortened: (§1)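 J774.A1 murine macrophages were seeded at 40,000 cells/well, recovered overnight and infected with luminescent H37Rv. From 24 h post-infection, cells were treated for 4 days in DMEM with penicillin and fungizone, without gentamicin. Growth was read by luminescence after 1% n-decanal and expressed as percent inhibition versus untreated, in triplicate. Macrophage viability was checked by trypan blue.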
# [2] = test system: Mycobacterium tuberculosis; test: Antimicrobial activity against Mycobacterium tuberculosis H37Rv ATCC 27294 expressing luciferase reporter gene assessed as growth inhibition at 1 uM after 6 days by luminometry relative to control; assay type: functional; details: H37Rv ATCC 27294, 144 h, read-out: GI
# Procedure, shortened: (§2)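 Single-concentration screen of the luminescent H37Rv reporter strain in 7H9-10% FCS, inoculated at 50,000 RLU/ml, 6 days at 37 °C. Luminescence was read after n-decanal addition. Percent inhibition is versus the untreated culture, as the mean of triplicate cultures.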
# [3] = test system: Mycobacterium tuberculosis; test: Antimicrobial activity against Mycobacterium tuberculosis H37Rv ATCC 27294 expressing luciferase reporter gene assessed as growth inhibition after 6 days by luminometry; assay type: functional; details: H37Rv ATCC 27294, 144 h
# Procedure, shortened: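 Luminescent H37Rv (pSMT1, V. harveyi luciferase) was declumped by filtration, adjusted to 50,000 RLU/ml in 7H9-10% FCS, and exposed to serial compound dilutions in triplicate for 6 days at 37 °C. Light was read for 10 s after adding 1% n-decanal. GI50 is the concentration giving 50% growth reduction versus untreated culture.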
# [4] = test system: Mycobacterium avium subsp. paratuberculosis; test: Antimicrobial activity against Mycobacterium avium subsp. paratuberculosis ATCC 15769 expressing luciferase reporter gene assessed as growth inhibition after 6 days by luminometry; assay type: functional; details: ATCC 15769, 144 h
# [5] = test system: Mycobacterium tuberculosis; test: Antimicrobial activity against Mycobacterium tuberculosis H37Rv ATCC 27294 expressing luciferase reporter gene infected in mouse J774 macrophages assessed as intracellular growth inhibition at 1 uM after 4 days by luminometry relative to untreated control; assay type: functional; details: H37Rv ATCC 27294, J774, 96 h, read-out: GI; procedure, shortened: as §1
# [6] = Therapeutic index, ratio of IC50 for human HepG2/C3A cells to GI50 for Mycobacterium tuberculosis H37Rv ATCC 27294; assay type: cell-based; details: read-out: TI
# Procedure, shortened: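 TI is NI50/GI50. NI50 came from a neutral red uptake assay in C3A hepatocytes (40,000 cells/well, 24 h exposure at 37 °C, 3 h dye, OD 530 nm with 620 nm reference): the concentration reducing dye uptake by 50%. GI50 came from the 6-day luminescent H37Rv assay.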
# [7] = Genotoxicity in human HepG2/C3A cells assessed as genomic DNA fragmentation at 10 uM after 24 hrs by comet assay; assay type: toxicity, cell-based
# Procedure, shortened: (§3)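 Alkaline comet assay: C3A cells at 100,000/well recovered overnight, then 24 h at 37 °C, 5% CO2 with serial dilutions from DMSO stock in DMEM + 10% FCS. Cells embedded in low-melting agarose, lysed 1 h, electrophoresed 20 min at 300 mA, neutralized, gel red stained. Tail DNA as % of head + tail DNA by fluorescence microscopy; Mann–Whitney test.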
# [8] = Cytotoxicity against human HepG2/C3A cells after 24 hrs by neutral red dye uptake assay; assay type: cell-based
# [9] = test system: Mycobacterium tuberculosis; test: Antimicrobial activity against Mycobacterium tuberculosis H37Rv ATCC 27294 expressing luciferase reporter gene assessed as reduction in bacterial count after 6 days by luminometry; assay type: functional; details: H37Rv ATCC 27294, 144 h
# Procedure, shortened: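 MIC by serial dilution in the 6-day luminescent H37Rv assay (7H9-10% FCS, 50,000 RLU/ml inoculum, triplicate wells, n-decanal read-out). MIC is the concentration giving at least one log10 reduction in signal versus the untreated control.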
# [10] = Antimicrobial activity against Mycobacterium avium subsp. avium ATCC 19698 expressing luciferase reporter gene assessed as growth inhibition after 6 days by luminometry; assay type: functional; details: ATCC 19698, 144 h
# [11] = Genotoxicity in human HepG2/C3A cells assessed as genomic DNA fragmentation at 1 to 3 uM after 24 hrs by comet assay; assay type: toxicity, cell-based; procedure, shortened: as §3
# Mycobacterium ulcerans = test: Antimicrobial activity against Mycobacterium ulcerans 1615 expressing luciferase reporter gene assessed as growth inhibition after 6 days by luminometry; assay type: functional; details: Mycobacterium ulcerans, 1615, 144 h
# Procedure, shortened: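 Luminescent M. ulcerans 1615 carrying pSMT1 luciferase plasmid, grown at 32 °C in 7H9 with 10% OADC and 0.2% glycerol. Serial dilutions from 10 mM DMSO stocks in 7H9 + 10% FCS; bacteria dosed at 50,000 RLU/ml, triplicate wells. After 6 days, light read over 10 s following 1% n-decanal in ethanol. GI50 taken at 50% growth reduction versus untreated culture.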
# [12] = test system: Mycobacterium tuberculosis; test: Antimicrobial activity against Mycobacterium tuberculosis H37Rv ATCC 27294 expressing luciferase reporter gene assessed as growth inhibition at 10 uM after 6 days by luminometry relative to control; assay type: functional; details: H37Rv ATCC 27294, 144 h, read-out: GI; procedure, shortened: as §2
# [13] = test system: Mycobacterium tuberculosis; test: Antimicrobial activity against Mycobacterium tuberculosis H37Rv ATCC 27294 expressing luciferase reporter gene assessed as growth inhibition at 0.1 uM after 6 days by luminometry relative to control; assay type: functional; details: H37Rv ATCC 27294, 144 h, read-out: GI; procedure, shortened: as §2
# [14] = test system: Mycobacterium tuberculosis; test: Antimicrobial activity against Mycobacterium tuberculosis H37Rv ATCC 27294 expressing luciferase reporter gene infected in mouse J774 macrophages assessed as intracellular growth inhibition at 0.5 uM after 4 days by luminometry relative to untreated control; assay type: functional; details: H37Rv ATCC 27294, J774, 96 h, read-out: GI; procedure, shortened: as §1
# Mycolicibacterium aurum = test: Antimicrobial activity against Mycobacterium aurum A+; assay type: functional
# [15] = test system: Mycobacterium intracellulare; test: Antimicrobial activity against Mycobacterium intracellulare; assay type: functional
SMILES,inhibition of growth at 2 µM [1],inhibition of growth at 1 µM [2],GI50 [3],GI50 [4],inhibition of growth at 1 µM [5],selectivity ratio [6],Activity [7],IC50 [8],MIC90 [9],GI50 [10],Activity [11],GI50 (Mycobacterium ulcerans),inhibition of growth at 10 µM [12],inhibition of growth at 0.1 µM [13],inhibition of growth at 0.5 µM [14],MIC (Mycolicibacterium aurum),MIC [15]
COc1ccc(-c2cc(O)c3c(c2)C(=O)c2ccccc2C3=O)cc1,42.3%,92%,0.45 µM,3.52 µM,27.6%,4.2,Toxic,1.87 µM,0.92 µM,3.01 µM,Non-toxic,7.55 µM,100%,35%,21.6%,–,–
COc1ccc(-c2cc3c(c(/C=C/N(C)C)n2)C(=O)c2ccccc2C3=O)cc1,47.1%,100%,0.36 µM,3.06 µM,26.3%,92.5,Non-toxic,33.3 µM,0.88 µM,2.98 µM,Non-toxic,7.65 µM,100%,42%,9.3%,–,–
COc1ccc(-c2cc3c4c(nccc4n2)-c2ccccc2C3=O)cc1,51.5%,99%,0.37 µM,2.54 µM,38.5%,> 135,Toxic,> 50 µM,0.92 µM,3.56 µM,Non-toxic,8.56 µM,100%,81%,10%,–,–
O=C1c2cccnc2-c2nccc3c2c1nc1ccccc13 [ASCIDIDEMIN],–,–,–,–,–,–,–,–,–,–,–,–,–,–,–,0.25 µg/mL,–
CO[C@H]1/C=C/O[C@@]2(C)Oc3c(C)c(O)c4c(O)c(c(/C=N/N5CCN(C)CC5)c(O)c4c3C2=O)NC(=O)/C(C)=C\C=C\[C@H](C)[C@H](O)[C@@H](C)[C@@H](O)[C@@H](C)[C@H](OC(C)=O)[C@@H]1C [RIFAMPIN],–,100%,0.03 µM,–,–,–,–,–,0.12 µM,–,–,–,100%,99%,–,–,0.5 µg/mL
O=C1c2ccccc2-c2nccc3ccnc1c23 [SAMPANGINE],–,–,–,–,–,–,–,–,–,–,–,–,–,–,–,–,0.78 µg/mL
CN[C@@H]1[C@H](O[C@H]2[C@H](O[C@H]3[C@H](O)[C@@H](O)[C@H](N=C(N)N)[C@@H](O)[C@@H]3N=C(N)N)O[C@@H](C)[C@]2(O)C=O)O[C@@H](CO)[C@H](O)[C@H]1O [STREPTOMYCIN],–,–,–,–,–,–,–,–,–,–,–,–,–,–,–,–,2 µg/mL
